Laboratory results taken from ChEMBL document CHEMBL1671645, “Pharmacokinetics and absorption of posaconazole oral suspension under various gastric conditions in healthy volunteers” (Antimicrob Agents Chemother, 2009).

How the values were obtained:
[1] = Cmax in fasted healthy human plasma at 400 mg administered as single dose suspension coadministered with proton pump inhibitor; format: ADME, organism-based; set-up: dose 400 mg
How it was run: (§1)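 This was a four-way crossover in 12 healthy subjects with 7–10 day washouts. Each took one fasting 400 mg oral suspension dose, with 12 oz ginger ale and/or esomeprazole 40 mg once each morning on days −2 to 1, with dosing on day 1. Plasma was sampled 0–168 h and measured by LC-MS/MS (LLOQ 5.00 ng/ml). Analysis was noncompartmental, with CL/F = dose/AUC_I and V/F = (CL/F)/K.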

[2] = Cmax in fasted healthy human plasma at 400 mg administered as single dose suspension; format: ADME, organism-based; set-up: dose 400 mg
[3] = Apparent total body clearance in fasted healthy human at 400 mg administered as single dose suspension 5 mins before consumption of high fat meal; format: ADME, organism-based; conditions: in vivo
How it was run: (§2)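 In a crossover of 12 healthy subjects, each took a single 400 mg oral suspension dose 5 min before, midway through (about 10 min into a 20-min meal), or 20 min after a high-fat meal of about 50 g fat. Plasma was drawn 0–168 h and measured by LC-MS/MS. Parameters are noncompartmental, with AUC to the last measurable time.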

[4] = (§3) Half life in fasted healthy human at 400 mg administered as single dose suspension; format: ADME, organism-based; conditions: in vivo
How it was run: (§4)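 Single oral suspension dose in fasting healthy volunteers, alone, with 12 oz ginger ale, after esomeprazole 40 mg once each morning days −2 to 1, or both; four-way crossover, 7–10-day washout. EDTA plasma 0–168 h. LC-MS/MS (LLOQ 5.00 ng/ml). t1/2 = ln(2)/K from terminal log-linear regression; Tmax median.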

[5] = AUC in healthy human at 400 mg administered as single dose suspension coadministered with nutritional supplement and 10 mg metoclopramide; format: ADME, organism-based; conditions: plasma
How it was run: (§5)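 A three-way crossover in 13 healthy subjects gave one 400 mg oral suspension dose with a nutritional supplement, either alone, with metoclopramide 10 mg orally three times daily on the day before and the day of dosing, or with a single 4 mg dose of loperamide. Plasma was taken 0–168 h for LC-MS/MS. Analysis was noncompartmental.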

[6] = tested on: Homo sapiens; assay: Toxicity in healthy human assessed as nausea at 400 mg administered as single dose suspension coadministered with nutritional supplement; format: organism-based; conditions: in vivo
How it was run: (§6)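 Three-way randomized crossover in 13 healthy volunteers with a 7- to 10-day washout. Each period was one 400-mg oral posaconazole suspension dose with a nutritional supplement. Metoclopramide 10 mg was given orally three times daily on the day before and the day of dosing; loperamide was a single 4 mg. Safety was assessed from adverse events, tabulated by body system and severity per treatment.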

[7] = tested on: Homo sapiens; assay: Toxicity in healthy human assessed as adverse events at 400 mg administered as single dose suspension after 20 mins after consumption of high fat meal; format: organism-based; conditions: in vivo
How it was run: (§7)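 Healthy volunteers monitored for adverse events, vital signs, clinical laboratory values and 12-lead ECG. Adverse events tabulated by body system or organ class and severity and summarized by treatment across the crossover regimens.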

[8] = Apparent volume of distribution in fasted healthy human at 400 mg administered as single dose suspension coadministered with acidic carbonated beverage; format: ADME, organism-based; conditions: in vivo, read-out: Vc/F; how it was run: as §1
[9] = Apparent volume of distribution in healthy human at 400 mg administered as single dose suspension coadministered with nutritional supplement and 4 mg loperamide as two 2 mg tablets; format: ADME, organism-based; conditions: in vivo, po, read-out: Vc/F; how it was run: as §5
[10] = tested on: Homo sapiens; assay: Toxicity in healthy human assessed as adverse events at 400 mg administered as single dose suspension 5 mins before consumption of high fat meal; format: organism-based; conditions: in vivo; how it was run: as §7
[11] = Half life in fasted healthy human at 400 mg administered as single dose suspension coadministered with acidic carbonated beverage; format: ADME, organism-based; conditions: in vivo; how it was run: as §4
[12] = Half life in fasted healthy human at 400 mg administered as single dose suspension after 20 mins after consumption of high fat meal; format: ADME, organism-based; conditions: in vivo
How it was run: (§8)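 Single oral suspension dose in healthy volunteers while fasting, 5 min before, midway through (about 10 min into a 20-min meal), or 20 min after a high-fat meal (approx 50 g fat); four-way crossover, 7–10-day washout. Plasma 0–168 h by LC-MS/MS (LLOQ 5.00 ng/ml). t1/2 = ln(2)/K; Tmax median.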

[13] = (§9) Apparent total body clearance in fasted healthy human at 400 mg administered as single dose suspension; format: ADME, organism-based; conditions: in vivo
[14] = Tmax in fasted healthy human at 400 mg administered as single dose suspension; format: ADME, organism-based; conditions: in vivo; how it was run: as §4
[15] = Tmax in fasted healthy human at 400 mg administered as single dose suspension coadministered with proton pump inhibitor; format: ADME, organism-based; conditions: in vivo; how it was run: as §4
[16] = AUC in healthy human at 400 mg administered as single dose suspension coadministered with nutritional supplement and 4 mg loperamide as two 2 mg tablets; format: ADME, organism-based; conditions: plasma; how it was run: as §5
[17] = Half life in fasted healthy human at 400 mg administered as single dose suspension coadministered with proton pump inhibitor; format: ADME, organism-based; conditions: in vivo; how it was run: as §4
[18] = tested on: Homo sapiens; assay: Toxicity in healthy human assessed as dizziness at 400 mg administered as single dose suspension coadministered with nutritional supplement and 10 mg metoclopramide; format: organism-based; conditions: in vivo; how it was run: as §6
[19] = Cmax in fasted healthy human plasma at 400 mg administered as single dose suspension coadministered with acidic carbonated beverage and proton pump inhibitor; format: ADME, organism-based; set-up: dose 400 mg; how it was run: as §1
[20] = Tmax in healthy human at 400 mg administered as single dose suspension coadministered with nutritional supplement; format: ADME, organism-based; conditions: in vivo
How it was run: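 Single oral suspension dose with nutritional supplement, alone or with metoclopramide 10 mg orally three times daily on the day before and the day of dosing; three-way crossover, 7–10-day washout. EDTA plasma predose to 168 h, LC-MS/MS (LLOQ 5.00 ng/ml). t1/2 = ln(2)/K from terminal slope; Tmax median.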

[21] = tested on: Homo sapiens; assay: AUC in fasted healthy human at 200 mg QID, po administered as suspension for 7 days; format: ADME, organism-based, Plasma; conditions: in vivo, 168 h
How it was run: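 Twelve healthy subjects took oral suspension for 7 days as 400 mg BID or 200 mg QID, either fasting or with a Boost-type nutritional supplement, in a crossover with 14–21 day washouts. Nonfat snacks of 800 cal/day or less were allowed. Plasma was sampled 0–168 h after the day-7 morning dose only and analysed by LC-MS/MS. AUC is AUC_τ, normalized to dose.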

[22] = as §3; format: ADME, organism-based; conditions: in vivo; how it was run: as §4; remark: listed apart in the source
[23] = tested on: Homo sapiens; assay: Toxicity in healthy human assessed as asthenia at 200 mg QID, po administered as suspension for 7 days coadministered with nutritional supplement; format: organism-based; conditions: in vivo, 168 h; how it was run: as §7
[24] = tested on: Homo sapiens; assay: Toxicity in healthy human assessed as adverse events at 400 mg BID, po administered as suspension for 7 days; format: organism-based; conditions: in vivo, 168 h; how it was run: as §7
[25] = as §9; format: ADME, organism-based; conditions: in vivo; remark: listed apart in the source
[26] = tested on: Homo sapiens; assay: Toxicity in healthy human assessed as dizziness at 200 mg QID, po administered as suspension for 7 days; format: organism-based; conditions: in vivo, 168 h; how it was run: as §7
[27] = Tmax in healthy human at 400 mg administered as single dose suspension coadministered with nutritional supplement and 4 mg loperamide as two 2 mg tablets; format: ADME, organism-based; conditions: in vivo
How it was run: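 Oral suspension (40 mg/ml) single dose with nutritional supplement plus loperamide 4 mg single dose, healthy volunteers, three-way crossover with 7–10-day washout. EDTA plasma drawn predose and 1–168 h postdose. LC-MS/MS assay (LLOQ 5.00 ng/ml). Noncompartmental parameters; Tmax reported as median (range).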

[28] = Cmax in fasted healthy human plasma at 400 mg administered as single dose suspension 5 mins before consumption of high fat meal; format: ADME, organism-based; set-up: dose 400 mg; how it was run: as §2
[29] = tested on: Homo sapiens; assay: Toxicity in healthy human assessed as adverse events at 400 mg administered as single dose suspension; format: organism-based; conditions: in vivo; how it was run: as §7
[30] = Tmax in fasted healthy human at 400 mg administered as single dose suspension after 20 mins after consumption of high fat meal; format: ADME, organism-based; conditions: in vivo; how it was run: as §8

Compound CC[C@@H]([C@H](C)O)n1ncn(-c2ccc(N3CCN(c4ccc(OC[C@@H]5CO[C@@](Cn6cncn6)(c6ccc(F)cc6F)C5)cc4)CC3)cc2)c1=O [POSACONAZOLE] has a Cmax [1] of 76.7 ng/mL, a Cmax [2] of 181 ng/mL and a CL/F [3] of 957 mL/min. It also gave a half-life [4] of 1640 min, an AUC [5] of 7390 ng·h/mL and an Activity [6] of 23%. It also gave an Activity [7] of 25%, a Vd/F [8] of 1840 L and a Vd/F [9] of 1750 L. The Activity [10] was 25%, the half-life [11] was 1510 min and the half-life [12] was 1360 min. The CL/F [13] was 1390 mL/min, the Tmax [14] was 5 h and the Tmax [15] was 6 h. The AUC [16] was 10400 ng·h/mL, the half-life [17] was 1540 min and the Activity [18] was 15%. The Cmax [19] was 93.3 ng/mL, the Tmax [20] was 5.5 h and the AUC [21] was 132 µg·h/mL. For the same compound, the half-life [22] was 1470 min, the Activity [23] was 25% and the Activity [24] was 75%. It also gave a CL/F [25] of 1830 mL/min, an Activity [26] of 33% and a Tmax [27] of 5 h. The Cmax [28] was 274 ng/mL, the Activity [29] was 25% and the Tmax [30] was 6 h.
